{
  "source": "ChEMBL document CHEMBL3425469",
  "about": "“Discovery of imidazo[2,1-b]thiazole HCV NS4B inhibitors exhibiting synergistic effect with other direct-acting antiviral agents” (J Med Chem, 2015)",
  "key": {"Hepatitis C virus [1]": {"tested_on": "Hepatitis C virus", "experiment": "Antiviral activity against Hepatitis C virus genotype 1b Con 1 infected in human HuH7 cells at 10 nM after 72 hrs by luciferase assay in presence of 20 uM clemizole", "format": "functional, Hepacivirus hominis, Huh-7", "outline": "(§1)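 Stable Con1 GT1b bicistronic luciferase replicon in Huh-7 cells, 8000 cells/well. Test compound and a marketed DAA or clemizole added alone or together at varied concentrations, 0.5% DMSO final. 72 h at 37°C, then luciferase read with Bright-Glo. Inhibition expressed as % of untreated control, with cytotoxicity run in parallel. CI and DRI derived by the Chou–Talalay median-effect method.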"}, "Hepatitis C virus [2]": {"tested_on": "Hepatitis C virus", "experiment": "Antiviral activity against Hepatitis C virus genotype 1b Con 1 infected in human HuH7 cells at 10 nM after 72 hrs by luciferase assay in presence of 15 uM clemizole", "format": "functional, Hepacivirus hominis, Huh-7", "outline": "as §1"}, "[3]": {"experiment": "Cytotoxicity against human HuH7 cells assessed as cell proliferation by cell titer assay", "format": "cell-based, Huh-7", "outline": "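Huh-7 cells carrying GT1b Con1 bicistronic replicon seeded at 8000 cells/well; compound added at 0.5% DMSO final, 37°C for 72 h. Proliferation read with CellTiter-Fluor reagent per manufacturer; CC50 fitted from concentration-response, average of at least two independent determinations.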"}, "Hepatitis C virus [4]": {"tested_on": "Hepatitis C virus", "experiment": "Antiviral activity against Hepatitis C virus genotype 1b Con 1 infected in human HuH7 cells at 80 nM after 72 hrs by luciferase assay in presence of 3 nM simeprevir", "format": "functional, Hepacivirus hominis, Huh-7", "outline": "(§2)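 Huh-7 cells stably carrying a GT1b Con1 bicistronic luciferase replicon, seeded at 8000 cells/well. The test compound and the partner DAA are dosed orthogonally at various concentrations, final 0.5% DMSO, then incubated 72 h at 37°C. Bright-Glo luciferase read-out gives replicon inhibition as % of untreated control. Cytotoxicity is checked in parallel by CellTiter-Fluor. CI and DRI are derived by the Chou–Talalay median-effect method.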"}, "Hepatitis C virus [5]": {"tested_on": "Hepatitis C virus", "experiment": "Antiviral activity against Hepatitis C virus genotype 1b harboring Y93H NS5A mutation transfected in human HuH7 cells after 72 hrs by luciferase assay", "format": "functional, cell-based, Hepacivirus hominis", "details": "Huh-7, 72 h", "outline": "(§3)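 Huh-7 cells were transiently electroporated with genotype 1b replicon RNA carrying the specified mutation and plated at 10000 cells/well. Compounds were added at 0.5% DMSO final for 72 h at 37°C. Read-out was Bright-Glo luciferase. EC50 is the mean of two independent runs within 2-fold of each other. A reference drug EC50 was measured alongside each mutant replicon to validate it.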"}, "Hepatitis C virus [6]": {"tested_on": "Hepatitis C virus", "experiment": "Antiviral activity against Hepatitis C virus genotype 1b Con 1 infected in human HuH7 cells at 40 nM after 72 hrs by luciferase assay in presence of 12.5 uM clemizole", "format": "functional, Hepacivirus hominis, Huh-7", "outline": "as §2"}, "Hepatitis C virus [7]": {"tested_on": "Hepatitis C virus", "experiment": "Antiviral activity against Hepatitis C virus genotype 1b harboring Q26R mutation transfected in human HuH7 cells after 72 hrs by luciferase assay", "format": "functional, cell-based, Hepacivirus hominis", "details": "Huh-7, 72 h", "outline": "as §3"}, "Hepatitis C virus [8]": {"tested_on": "Hepatitis C virus", "experiment": "Antiviral activity against Hepatitis C virus genotype 1b Con 1 infected in human HuH7 cells at 2.5 nM after 72 hrs by luciferase assay in presence of 0.02 nM daclatasvir", "format": "functional, Hepacivirus hominis, Huh-7", "outline": "as §1"}, "Hepatitis C virus [9]": {"tested_on": "Hepatitis C virus", "experiment": "Antiviral activity against Hepatitis C virus genotype 1b Con 1 infected in human HuH7 cells at 80 nM after 72 hrs by luciferase assay in presence of 30 nM sofobuvir", "format": "functional, Hepacivirus hominis, Huh-7", "outline": "as §2"}, "Hepatitis C virus [10]": {"tested_on": "Hepatitis C virus", "experiment": "Antiviral activity against Hepatitis C virus genotype 1b Con 1 infected in human HuH7 cells at 40 nM after 72 hrs by luciferase assay in presence of 3 nM simeprevir", "format": "functional, Hepacivirus hominis, Huh-7", "outline": "as §2"}, "Hepatitis C virus [11]": {"tested_on": "Hepatitis C virus", "experiment": "Antiviral activity against Hepatitis C virus genotype 1b Con 1 infected in human HuH7 cells at 20 nM after 72 hrs by luciferase assay in presence of 20 uM clemizole", "format": "functional, Hepacivirus hominis, Huh-7", "outline": "as §2"}, "Hepatitis C virus [12]": {"tested_on": "Hepatitis C virus", "experiment": "Antiviral activity against Hepatitis C virus genotype 1b Con 1 infected in human HuH7 cells at 2.5 nM after 72 hrs by luciferase assay in presence of 10 uM clemizole", "format": "functional, Hepacivirus hominis, Huh-7", "outline": "as §1"}, "Hepatitis C virus [13]": {"tested_on": "Hepatitis C virus", "experiment": "Antiviral activity against Hepatitis C virus genotype 1b Con 1 infected in human HuH7 cells at 2.5 nM after 72 hrs by luciferase assay in presence of 0.08 nM daclatasvir", "format": "functional, Hepacivirus hominis, Huh-7", "outline": "as §1"}, "Hepatitis C virus [14]": {"tested_on": "Hepatitis C virus", "experiment": "Antiviral activity against Hepatitis C virus genotype 1b Con 1 infected in human HuH7 cells at 2.5 nM after 72 hrs by luciferase assay in presence of 120 nM sofobuvir", "format": "functional, Hepacivirus hominis, Huh-7", "outline": "as §1"}, "Hepatitis C virus [15]": {"tested_on": "Hepatitis C virus", "experiment": "Antiviral activity against Hepatitis C virus genotype 1b Con 1 infected in human HuH7 cells at 80 nM after 72 hrs by luciferase assay in presence of 60 nM sofobuvir", "format": "functional, Hepacivirus hominis, Huh-7", "outline": "as §2"}, "Hepatitis C virus [16]": {"tested_on": "Hepatitis C virus", "experiment": "Antiviral activity against Hepatitis C virus genotype 1b Con 1 infected in human HuH7 cells at 160 nM after 72 hrs by luciferase assay in presence of 60 nM sofobuvir", "format": "functional, Hepacivirus hominis, Huh-7", "outline": "as §1"}, "Hepatitis C virus [17]": {"tested_on": "Hepatitis C virus", "experiment": "Antiviral activity against Hepatitis C virus genotype 1b Con 1 infected in human HuH7 cells at 80 nM after 72 hrs by luciferase assay in presence of 180 nM sofobuvir", "format": "functional, Hepacivirus hominis, Huh-7", "outline": "as §2"}, "Hepatitis C virus [18]": {"tested_on": "Hepatitis C virus", "experiment": "Antiviral activity against Hepatitis C virus genotype 1b Con 1 infected in human HuH7 cells at 2.5 nM after 72 hrs by luciferase assay in presence of 3 nM simeprevir", "format": "functional, Hepacivirus hominis, Huh-7", "outline": "as §1"}, "Hepatitis C virus [19]": {"tested_on": "Hepatitis C virus", "experiment": "Antiviral activity against Hepatitis C virus genotype 1b Con 1 infected in human HuH7 cells at 160 nM after 72 hrs by luciferase assay in presence of 10 uM clemizole", "format": "functional, Hepacivirus hominis, Huh-7", "outline": "as §1"}, "Hepatitis C virus [20]": {"tested_on": "Hepatitis C virus", "experiment": "Antiviral activity against Hepatitis C virus genotype 1b Con 1 infected in human HuH7 cells at 20 nM after 72 hrs by luciferase assay in presence of 0.16 nM daclatasvir", "format": "functional, Hepacivirus hominis, Huh-7", "outline": "as §1"}, "Hepatitis C virus [21]": {"tested_on": "Hepatitis C virus", "experiment": "Antiviral activity against Hepatitis C virus genotype 1b Con 1 infected in human HuH7 cells at 160 nM after 72 hrs by luciferase assay in presence of 30 nM sofobuvir", "format": "functional, Hepacivirus hominis, Huh-7", "outline": "as §1"}, "Hepatitis C virus [22]": {"tested_on": "Hepatitis C virus", "experiment": "Antiviral activity against Hepatitis C virus genotype 1b Con 1 infected in human HuH7 cells at 5 nM after 72 hrs by luciferase assay in presence of 0.08 nM daclatasvir", "format": "functional, Hepacivirus hominis, Huh-7", "outline": "as §2"}, "Hepatitis C virus [23]": {"tested_on": "Hepatitis C virus", "experiment": "Antiviral activity against Hepatitis C virus genotype 1b harboring S282T NS5B (active site) mutation transfected in human HuH7 cells after 72 hrs by luciferase assay", "format": "functional, cell-based, Hepacivirus hominis", "details": "Huh-7, 72 h", "outline": "as §3"}, "Hepatitis C virus [24]": {"tested_on": "Hepatitis C virus", "experiment": "Antiviral activity against Hepatitis C virus genotype 1b Con1 infected in human HuH7 cells after 72 hrs by luciferase assay", "format": "functional, cell-based, Hepacivirus hominis", "details": "genotype 1b Con 1, Huh-7, 72 h", "outline": "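Huh-7 cells stably carrying a genotype 1b Con1 bicistronic luciferase replicon, seeded at 8000 cells/well. Compounds were added at 0.5% DMSO final and incubated at 37°C for 72 h. Read-out was Bright-Glo luciferase, with cell proliferation measured by CellTiter-Fluor. EC50 is the mean of at least two independent runs. Some values are given as percent inhibition at 10 µM.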"}},
  "data": [
    {"smiles": "O=C(c1nc2scc(C3CC3)n2c1Cl)N1CCN(C2CCCC2)C(=O)C1", "values": [
      {"measurement": "CI", "setting": "Hepatitis C virus [1]", "result": 1.16},
      {"measurement": "CI", "setting": "Hepatitis C virus [2]", "result": 1.05},
      {"measurement": "CC50", "setting": "[3]", "result": "> 10000", "unit": "nM"},
      {"measurement": "CI", "setting": "Hepatitis C virus [4]", "result": 0.62},
      {"measurement": "EC50", "setting": "Hepatitis C virus [5]", "result": 14, "unit": "nM"},
      {"measurement": "CI", "setting": "Hepatitis C virus [6]", "result": 0.76},
      {"measurement": "EC50", "setting": "Hepatitis C virus [7]", "result": 350, "unit": "nM"},
      {"measurement": "CI", "setting": "Hepatitis C virus [8]", "result": 1.2},
      {"measurement": "CI", "setting": "Hepatitis C virus [9]", "result": 0.91},
      {"measurement": "CI", "setting": "Hepatitis C virus [10]", "result": 0.74},
      {"measurement": "CI", "setting": "Hepatitis C virus [11]", "result": 1.03},
      {"measurement": "CI", "setting": "Hepatitis C virus [12]", "result": 0.87},
      {"measurement": "CI", "setting": "Hepatitis C virus [13]", "result": 0.66},
      {"measurement": "CI", "setting": "Hepatitis C virus [14]", "result": 0.9},
      {"measurement": "CI", "setting": "Hepatitis C virus [15]", "result": 0.64},
      {"measurement": "CI", "setting": "Hepatitis C virus [16]", "result": 0.58},
      {"measurement": "CI", "setting": "Hepatitis C virus [17]", "result": 0.43},
      {"measurement": "CI", "setting": "Hepatitis C virus [18]", "result": 1.26},
      {"measurement": "CI", "setting": "Hepatitis C virus [19]", "result": 1.09},
      {"measurement": "CI", "setting": "Hepatitis C virus [20]", "result": 0.69},
      {"measurement": "CI", "setting": "Hepatitis C virus [21]", "result": 0.89},
      {"measurement": "CI", "setting": "Hepatitis C virus [22]", "result": 0.66},
      {"measurement": "EC50", "setting": "Hepatitis C virus [23]", "result": 15, "unit": "nM"},
      {"measurement": "EC50", "setting": "Hepatitis C virus [24]", "result": 16, "unit": "nM"}
    ]}
  ]
}
